Variants at the floor of the assay were thinned out.
B1: tRNA (parent)
chain: GUUCCGUUGGCGUAAUGGUAACGCGUCUCCCUCCUAAGGAGAAGACUGCGGGUUCGAGUCCCGUACGGAACG

Variants of: B1
Assay: yeast fitness relative to wild type (ratio to wild type); higher = fitter; tRNA-Arg(CCU), competitive growth, 37 C, YPD
Outline: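 Start and end populations of a pooled competition were compared by 100-nucleotide paired-end sequencing of gene amplicons. The Saccharomyces cerevisiae strains carried tRNA-Arg(CCU) gene variants at the native genomic locus, synthesised with a 3% per-site mutation rate at 69 sites, and competed in YPD at 37°C for 24 hours in six parallel replicates. Darwinian fitness relative to wild type was based on the change in genotype frequencies. Genotypes required ≥ 100 starting reads, and estimates < 0.5 were set to 0.5.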
With GUCCCGUUGGUCUAAUGGUAACGCGUCUCCCUCCUAAGGAGAAGACUGCGGGUUCGAGUCCCGUACGGAACG [U3C C11U G12C] the yeast fitness was ≤ 0.5. With GUCCCGUUGGUGUAAUCGUAAAGGGUCCCCCUACUAAGGAGAAGACUGCGGGUUCGAGUCCCGUACGGAACG [U3C C11U G17C C22A C24G U28C C33A] the yeast fitness was ≤ 0.5. GUCCCGUUGGUGUAAUGGUAACGCGUCUCCCUCCUAAGGAGAAGACUGCGGGUUCAAGUCCCGUACGGAACG [U3C C11U G56A] gave a yeast fitness of 0.742. In the case of GUCCCGUUGGUGCAAUGGUAACGAGUCUCCCUCCUAAGGAGACGACUGCCGGUUCGAGUGCCGUACGGAACG [U3C C11U U13C C24A A43C G50C C60G], the yeast fitness is reported as ≤ 0.5. In the case of GUCCCGUUGGUGUAACGGUAACGCGUCUCGGUCCUAUGGAGAAGACUGCGGGUUCGAGUCCCGUACGGAACG [U3C C11U U16C C30G C31G A37U], the yeast fitness is reported as ≤ 0.5. For GUCCCGUUGGCGUAAUGGUAAAGCGUCUCCCUCCUAAGGAGAAGACAGCGGGUUCGAGUCCCGUACGGAGCG [U3C C22A U47A A70G], the yeast fitness was ≤ 0.5. For GUCCCGUUGGCGUAAUGGUAAGGCGUCUCCCUCCUAAGGAGAAGACUGCGGGUUCGAGUCCCGUACGGAACG [U3C C22G], the yeast fitness was 0.859. Variant GUCCCGUUGGCGUAAUGGUAAGGCGUCUCCCUCCUAAGGAGAAGACUGCGGGUUCGAGUCCCGUACGGACCG [U3C C22G A70C] has a yeast fitness of 0.679. For GUCCCGUUGGCGUAAUGGUAAGGCGUAUCCCUCCUAAGGAGAAGACUGUGGGUUCGAGUCCCGUACGGAACG [U3C C22G C27A C49U], the yeast fitness was ≤ 0.5. Variant GUCCCGUUGGCGUAAUGGUAAGGCGUGUCCGUCCUAAGGAGAAGACUGCGGGUUCGAGUCGCGUACGGUACG [U3C C22G C27G C31G C61G A69U] has a yeast fitness of 0.615. For GUCCCGUUGGCGUAAUGGUAAGGCGUCUCCCUCCUAAGGAGAAGACUGCGGCUUCGAGUCCCGUACCGAACG [U3C C22G G52C G67C], the yeast fitness was ≤ 0.5. GUCCCGUUGGCGUAAUGGUAAGGCGUCUCCCUCCUAAGGAGAAGACUGCGGGUUCGAGUCCCGUACUGAACG [U3C C22G G67U] showed a yeast fitness of 0.538. Variant GUCCCGUUGGCGUAAUGGUAAUGCGUCUCCCUCCUAAGGAGAAGACUGCGGGUUCGAGUCCCGUAUGGAACG [U3C C22U C66U] has a yeast fitness of 0.552. With GUCCCGUUGGCGUAAUGGUAAUACGUCUCCCUCCUAAGGAGAAGACUGCGGGUUCGAGUCCCGUACGGAACG [U3C C22U G23A] the yeast fitness was ≤ 0.5. GUCCCGUUGGCGUAAUGGUAAUGCGUCUCCCUCCUAAGGAGAAGACUACGGGUUCGAGUCCCGUACGGAACG [U3C C22U G48A] showed a yeast fitness of 0.955. With GUCCCGUUGGCGUAAUGGUAACGAGUCUCCCUCCUAAGGAGAGGACUGCGGAUUCGAAUCCCGUACGGAACG [U3C C24A A43G G52A G58A] the yeast fitness was ≤ 0.5. In the case of GUCCCGUUGGCGUAAUGGUAACGGGUCUCCCUCCUAAGGAGAAGACUGUGGGUUGGAAUCCCGUACGGAACG [U3C C24G C49U C55G G58A], the yeast fitness is reported as 0.576. For GUCCCGUUGGCGUAAUGGUAACGGGUCUCCCUCCUAAGGAGAAAACUGCGGGUUCGAGUCCCGUACGGAACG [U3C C24G G44A], the yeast fitness was ≤ 0.5. For GUCCCGUUGGCGUAAUGGUAACGUGUCUCCCUCCUCAGGAGAAGACUGCGGGUUCGAGUCCCAUACGGAACG [U3C C24U A36C G63A], the yeast fitness was ≤ 0.5. Work on GUCCCGUUGGCGUAAUGGUAACGUGUCUCCCUCCUAAGGGGAAGAAUGCGGGUUCGAGUCCCGUACGGAACG [U3C C24U A40G C46A] yielded a yeast fitness of 0.702. With GUCCCGUUGGCGUAAUGGUAACGUGUCUGCCUCCUAAGGAGAAGACUGUGGGUUCGAGUCCCGUACGGAACG [U3C C24U C29G C49U] the yeast fitness was 0.618. With GUCCCGUUGGCGUAAUGGUAACGUGUCUCCCUCCUAAGGAGAAGAUUGCGGGUUCGAGUCCUGUACGGAACG [U3C C24U C46U C62U] the yeast fitness was ≤ 0.5. Work on GUCCCGUUGGCGUAAUGGUAACGUGUCUCCCUCCUAAGGAGAAGACUGCGGGUUCAAGUCCCGUACGGAACG [U3C C24U G56A] yielded a yeast fitness of 0.757. GUCCCGUUGGCGUAAUGGUAACGCGUAUCCCUCCUAAGGAGAAGACUGCGGGUUCGAGUCCUGUACGGAACG [U3C C27A C62U] gave a yeast fitness of 0.526. In the case of GUCCCGUUGGCGUAAUGGUAACGCGUGUCUCUCCUAAGGAGAAGACUGCGGGUUCGAGUCCCGUACAGAACG [U3C C27G C30U G67A], the yeast fitness is reported as 0.554. In the case of GUCCCGUUGGCGUAAUGGUAACGCGUGUCCCUACUAAGGAGAAGACUGCGGGUUCGAGUCCCGUAGCGAACG [U3C C27G C33A C66G G67C], the yeast fitness is reported as ≤ 0.5. In the case of GUCCCGUUGGCGUAAUGGUAACGCGUGUCCCUCCUAAGGAGAAGACUGAGGGUUCGAGUCCCGUACGGAACG [U3C C27G C49A], the yeast fitness is reported as ≤ 0.5. GUCCCGUUGGCGUAAUGGUAACGCGUUUCCCUCCUAAGGAGAAGACUGCGGGUUCGAGUCCCGUACGGAACG [U3C C27U] showed a yeast fitness of 0.941. In the case of GUCCCGUUGGCGUAAUGGUAACGCGUUUCCCUCCUAAGGAGGAGACUGCGGGUUCGAGUCCCGUACAGAACG [U3C C27U A42G G67A], the yeast fitness is reported as ≤ 0.5. With GUCCCGUUGGCGUAAUGGUAACGCGUUUCCUUCCUAAGGAGAAGACUGCGGGUUCGAGUCCCGUACGGAACG [U3C C27U C31U] the yeast fitness was 0.787. With GUCCCGUUGGCGUAAUGGUAACGCGUUUCCCUCCUAAGGAGAAGAAUGCAGGUUCGAGUCCUGUACGGAACG [U3C C27U C46A G50A C62U] the yeast fitness was 0.595. In the case of GUCCCGUUGGCGUAAUGGUAACGCGUUUCCCUCCUAAGGAGAAGAGUGCGGGUUCGAGUCCCGUACGGAACG [U3C C27U C46G], the yeast fitness is reported as 0.789. For GUCCCGUUGGCGUAAUGGUAACGCGUUUCCCUCCUAAGGAGAAGACUGCGGGUUCGAGUCCUGUACGGAACG [U3C C27U C62U], the yeast fitness was 0.617. In the case of GUCCCGUUGGCGUAAUGGUAACGCGUUUCCCUCCUAAGGAGAAGACUACGGGUUAGAGUCCCAUACGGAACG [U3C C27U G48A C55A G63A], the yeast fitness is reported as ≤ 0.5. Variant GUCCCGUUGGCGUAAUGGUAACGCGUUUCCCUCCCAAGGAGAAGACUGCGGGUUCGAGUCCCGUACGGAACG [U3C C27U U35C] has a yeast fitness of 0.626. GUCCCGUUGGCGUAAUGGUAACGCGUCUGGCUCCUAAGGAGAAGACUGAGGGUUCCAGUCUCGUACGGAACG [U3C C29G C30G C49A G56C C61U] gave a yeast fitness of 0.789. With GUCCCGUUGGCGUAAUGGUAACGCGUCUGCCUACUAAGGAGAAGACUGCGGGUUCGAGUCCCGUACGGAACG [U3C C29G C33A] the yeast fitness was ≤ 0.5. For GUCCCGUUGGCGUAAUGGUAACGCGUCUUGCUCCUAAGCAGAAGACUGCGGGUUCGAGUACCGUACGGAACG [U3C C29U C30G G39C C60A], the yeast fitness was ≤ 0.5.

— the RNAGym collection of RNA variant scans (doi:10.1126/science.aae0568)
